From ChEMBL document CHEMBL1155309, “Synthesis of 3,6-disubstituted 7H-1,2,4-triazolo[3,4-b]-1,3,4-thiadiazines as novel analgesic/anti-inflammatory compounds” (Eur J Med Chem, 2009) come the findings set out here.

Data set [1] deals with Mus musculus. As to the kind of experiment: Analgesic activity in BALB/c mouse assessed as decrease in acetic acid-induced writhing at 50 mg/kg, po administered 1 hr prior to acetic acid challenge by Koster's test. The data set is classed as functional. The procedure, abridged: (§1)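 Test samples suspended in distilled water/0.5% CMC given orally; vehicle to controls. 1 h later, 3% (w/v) acetic acid i.p. (0.1 ml/10 g). Starting 5 min after injection, writhings counted for 10 min. Result expressed as % change from writhing controls. Groups of 4 mice (preliminary 100 mg/kg) or 4–5 mice (50/200 mg/kg). Two-tailed Student's t test.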

The subject of data set [2] is Mus musculus. The data set can be described thus: Antiinflammatory activity in BALB/c mouse assessed as inhibition of carrageenan-induced paw edema at 200 mg/kg, po after 90 mins. The data set is classed as functional. Particulars: 1.5 h. The procedure, abridged:
(§2)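 Oral dosing in 0.5% CMC/water suspension, vehicle for controls. 1 h later, carrageenan (0.5 mg/25 µl saline) injected subplantar into right hind paw, 25 µl saline into left. Right–left footpad thickness measured by dial callipers every 90 min for 6 h. % inhibition = [(n − n′)/n]×100 versus control. Groups of 3 (100 mg/kg screen) or 4–5 mice.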

For data set [3], the system named is Mus musculus. The data set can be described thus: Antiinflammatory activity in BALB/c mouse assessed as inhibition of carrageenan-induced paw edema at 200 mg/kg, po after 270 mins. The data set is classed as functional. Particulars: 4.5 h. The procedure, abridged: as §2
The test system of data set [4] is Mus musculus. As to the kind of experiment: Antioxidant activity in BALB/c mouse assessed as TBARS level per gram of wet weight of tissue at 200 mg/kg, po. Type of data set: functional. Also on record: unit: nmol/g. The procedure, abridged:
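Mice dosed orally at 200 mg/kg were killed under ether 8 h after the writhing test and stomachs removed. Tissue extract supernatant obtained by centrifugation (1000×g 10 min, then 2000×g 30 min, 4 °C). Heated with TBA in boiling water for 60 min, TCA added, absorbance read at 532 nm against blank tissue. Calibrated with 1,1,3,3-tetraethoxypropane; reported as nmol TBARS/g wet tissue.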

Data set [5] relates to Mus musculus. The data set can be described thus: Analgesic activity in BALB/c mouse assessed as decrease in acetic acid-induced writhing at 100 mg/kg, po administered 1 hr prior to acetic acid challenge by Koster's test. The data set is classed as functional. The procedure, abridged: as §1
In data set [6] the test system is Mus musculus. As to the kind of experiment: Antiinflammatory activity in BALB/c mouse assessed as inhibition of carrageenan-induced paw edema at 200 mg/kg, po after 360 mins. The data set is classed as functional. As to conditions: 6 h. The procedure, abridged: as §2
Data set [7] concerns Mus musculus. The data set can be described thus: Analgesic activity in BALB/c mouse assessed as decrease in acetic acid-induced writhing at 200 mg/kg, po administered 1 hr prior to acetic acid challenge by Koster's test. Type of data set: functional. The procedure, abridged: as §1
(In general: In writhing tests, fewer writhes than in controls are read as antinociception.)

Data set [8] deals with Mus musculus. As to the kind of experiment: Acute toxicity in BALB/c mouse assessed as diarrhea and depression at 50 to 200 mg/kg, po after 72 hrs. As to conditions: in vivo. Type of data set: organism-based. Also on record: dose 50-200 mg/kg, route oral.
In data set [9] the test system is Mus musculus. The data set can be described thus: Antiinflammatory activity in BALB/c mouse assessed as inhibition of carrageenan-induced paw edema at 50 mg/kg, po after 360 mins. The data set is classed as functional. Particulars: 6 h. The procedure, abridged: as §2
In general terms: The carrageenan paw model is a standard test of acute inflammation.

The test system of data set [10] is Mus musculus. As to the kind of experiment: Antiinflammatory activity in BALB/c mouse assessed as inhibition of carrageenan-induced paw edema at 50 mg/kg, po after 90 mins. Type of data set: functional. Particulars: 1.5 h. The procedure, abridged:
as §2

Data set [11] has as its system Mus musculus. The data set can be described thus: Antiinflammatory activity in BALB/c mouse assessed as inhibition of carrageenan-induced paw edema at 100 mg/kg, po after 180 mins. The data set is classed as functional. As to conditions: 3 h. The procedure, abridged:
as §2

Molecules are shown by their SMILES.

A word on the inhibition in vivo: it is the change of the read-out against control, counted positive when it falls. As to `COc1cc(CCc2n[nH]c(=S)n2N)cc(OC)c1OC`, the inhibition in vivo at 50 mg/kg with Mus musculus [1] was found to be 23.1%. In addition, the inhibition in vivo at 200 mg/kg stood at 39.3% in the data set on Mus musculus [2], 20.4% with Mus musculus [3], 41.7% in the data set on Mus musculus [6] and 54.2% in the data set with Mus musculus [7]. Also, the Activity in the data set with Mus musculus [4] is 104.3 nmol; with Mus musculus [8], “Non-toxic”. Also, the inhibition in vivo at 100 mg/kg in the data set with Mus musculus [5] was 52.4%.

Consider `COc1cc(Cc2n[nH]c(=S)n2N)cc(OC)c1OC`, for which the results for the inhibition in vivo at 50 mg/kg in the data set with Mus musculus [9], in the data set on Mus musculus [1] and in the data set on Mus musculus [10] were 24.9%, 21.6% and 32.3%, respectively. Moreover, the figures for the inhibition in vivo at 200 mg/kg in the data set with Mus musculus [3], with Mus musculus [6] and in the data set on Mus musculus [7] were 49.2%, 21.2% and 61%, respectively. In addition, the Activity in the data set with Mus musculus [4] was 96.2 nmol; in the data set on Mus musculus [8] it was “Non-toxic”. Moreover, the inhibition in vivo at 100 mg/kg was 85.8% with Mus musculus [5] and 30% in the data set on Mus musculus [11].
